# FGF22 binding: FGF22 (human) thermal shift binding; 1.5% of 340,000 active; activity (Tm shift, normalised), % at 9.99 µM; Q9HCT0; AID 651658; recombinant FGF22 thermal shift, SYPRO orange fluorescence; percent of sucrose octasulfate shift, DMSO zero;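 active means mean Tm shift, scaled 0 neutral to 100 positive control, at about 1.3% or above, every replicate too, limit read from the data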
# NR2E3 ag-1: agonists of human NR2E3 nuclear receptor; Q9Y5X4; CHO-S Gal4-NCOR/VP16-NR2E3 two-hybrid, luciferase; inhibition of corepressor binding, % at 3.98 µM; 0.35% of 360,000 active; AID 602229;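 active means inhibition above the mean of all tested compounds plus 3 SD, cut at about 70% in these data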;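 further: 0% = DMSO with NR2E3 transfected cells and 100% = cells lacking NR2E3 construct; higher means lower luciferase signal from less NR2E3 corepressor binding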
# NR2E3 ag-2: NR2E3 (human) agonism; inhibition of corepressor binding, % at 4.78 µM; 0.12% of 320,000 active; GST-NR2E3/biotin-RetCOR TR-FRET, 1536-well;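 active means percent inhibition above the cutoff of mean plus 3 SD of all tested compounds, set per screening campaign, cut at about 20% in these data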;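 further: 0% = DMSO wells and 100% = biotin wells as full block of FRET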
#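 System: GST-tagged NR2E3 plus biotinylated RetCOR corepressor; Amount: 1.35 nM GST-tagged NR2E3 final; Dosing: single nominal compound dose of 4.8 µM; Schedule: 5 h incubation at 4 °C; Technique: TR-FRET with europium anti-GST and streptavidin-D2, 340 nm excitation; Controls: biotin wells as high control, 0.6% DMSO wells as low control.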
# Jurkat NFkB inh: lowers PMA/ionomycin-induced NF-kB signal in Jurkat cells; PMA/ionomycin-induced NF-kB luciferase reporter, luminescence; inhibition, % at 4 µM; 0.53% of 330,000 active; AID 435003; in the data active means inhibition above about 50%
# miR122 inh: inhibitors of miR-122 in Huh7 cells | Huh7 miR-122 Renilla luciferase sensor, 48 h; neutral wells = 0, positive control = 100 | 0.3% of 340,000 active | activation (reporter increase), % at 12.5 µM;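 active means mean replicate activation score at least 90 and every replicate individually at or above 90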;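 further: higher luciferase means less miR-122 activity so hits act as miR-122 inhibitors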
# 697 NFkB inh: inhibitors of the PMA/ionomycin-induced NF-kB reporter in 697 B cells; 697 B-cell NF-kB luciferase reporter, 16 h; inhibition, % at 4 µM; 0.33% of 330,000 active; AID 435022; in the data active means inhibition above about 35%
# NR2E3 ag confirm: confirmation of human NR2E3 nuclear receptor agonists. shares compounds with NR2E3 ag-2. cell-free NR2E3 corepressor release, TR-FRET, 5 h. activation (reported as inhibition), % at 3.98 µM. 39% of 360 active; in the data active means activation above about 20%
# PPARg-NCOR2 ctr: PPARg-NCOR2 interaction agonism, NR2E3 counter-screen. 45% of 360 active. AID 504787. TR-FRET PPARg-NCOR2 coregulator interaction, biochemical. inhibition, % at 3.98 µM. shares compounds with NR2E3 ag-2; in the data active means inhibition above about 20%;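 further: 0% = DMSO vehicle and 100% = wells without protein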
# Numbers without * were called inactive; nt = no result given; [ ] = another dose, or the depositor's remark. Rows were chosen to be rich in hits. Some 2.2% of all compounds tested hit in one or more screens of this group.
SMILES,FGF22 binding,NR2E3 ag-1,NR2E3 ag-2,Jurkat NFkB inh,miR122 inh,697 NFkB inh,NR2E3 ag confirm,PPARg-NCOR2 ctr
CCOC(=O)c1c(NC(=O)CSc2nnc(Cc3ccccc3)o2)sc(C(C)=O)c1C,nt,10,32*,19,nt,-7,-5,5
CCCCN1C(=O)NC2NC(=O)NC21 (stereo not given),nt,-27,37*,1,2,13,15,-10
COCCNC(=O)c1cc(-c2ccccn2)nc2ccc(S(=O)(=O)N3CCC(C)CC3)cc12,0,10,20*,4,14,21,-9,7
O=C(C1=C(O)C(=O)N(CCCn2ccnc2)C1c1ccccc1)c1ccco1 (stereo not given),nt,-8,32*,-7,nt,8,6,-1
C=CCSc1nc(-c2ccccc2)c(C#N)c(=O)[nH]1,nt,-6,22*,0,-4,11,16,41*
COc1ccc(C(=O)N2CCN(c3ccc(NC(=O)Cc4ccccc4)cc3)CC2)cc1,0,-19,-2,-1,-4,3,nt,nt
COC(=O)c1ccc(C2C(C(=O)c3cc4ccccc4o3)=C(O)C(=O)N2c2cc(C)on2)cc1 (stereo not given),0,-9,23*,-9,-4,-12,32*,27*
CN(C)C(=O)c1cc(C(=O)c2ccc(Cl)cc2Cl)c[nH]1,0,-28,3,-3,nt,-65,nt,nt
COc1ccc(-c2c(C)sc(NC(=O)c3ccnn3C)c2C#N)cc1,0,-8,30*,3,nt,-37,9,21*
O=C(CN1CCOCC1)Nc1cccc(S(=O)(=O)N2CCCCCC2)c1,0,7,0,-5,nt,8,nt,nt
COc1cccc(CN2CC3(CN(CC4CCOCC4)C3)c3c([nH]c4cc(OC)ccc34)[C@H]2CO)c1,0,nt,nt,nt,nt,nt,nt,nt
O=c1oc2cc(O)c(Cl)cc2c2ccccc12,nt,-11,52*,6,2,-12,46*,48*
C[C@H](O)C#Cc1cnc2c(c1)C(=O)N([C@H](C)CO)C[C@H](C)[C@@H](CN(C)C(=O)Cc1ccncc1)O2,nt,nt,nt,nt,-10[16.7 µM],nt,nt,nt
COc1ccccc1-c1cnc2c(c1)C(=O)N([C@@H](C)CO)C[C@H](C)[C@@H](CN(C)CC1CCOCC1)O2,nt,nt,nt,nt,-11[16.7 µM],nt,nt,nt
COc1cccc(OC)c1C1=CC(=O)C[C@H](c2ccc3c(c2)OCO3)C1,0,-3,0,-5,3,-11,nt,nt
CC(C)OCc1ccc(C(=O)N2CCN(S(=O)(=O)c3ccc(Br)s3)CC2)cc1,0,17,-3,12,0,7,nt,nt
CCCCOc1ccc(-c2c(C(=O)Nc3ccccc3)c(C)[nH]c(=S)c2C#N)cc1,nt,-9,94*,-14,nt,-4,84*,71*
O=C(Nc1ccn(Cc2c(F)c(F)cc(F)c2F)n1)c1ccc(COc2ccccc2Cl)cc1,0,-96,-4,23,-16,-1,nt,nt
C=CCOc1ccc(/C(O)=C2\C(=O)C(=O)N(CCOC)C2c2cccnc2)cc1 (stereo not given),nt,22,21*,5,1,7,5,4
Cc1ccc(C(=O)C2=C(O)C(=O)N(Cc3cccnc3)C2c2ccc(Cl)c(Cl)c2)o1 (stereo not given),nt,-4,32*,-3,nt,10,23*,20*
CC1=Nn2c(nnc2-c2n[nH]c3c2CCC3)SC1,nt,-26,0,-15,-21,23,nt,nt
CC(C)n1c2ccccc2c2nnc(SCC(=O)Nc3ccccc3C(=O)O)nc21,0,-11,26*,16,nt,15,7,13
O=C(O)CCCC[C@@H]1SC[C@@H]2NC(=O)N[C@@H]21,0,7,93*,6,50,17,94*,94*
C[C@@H]1CCCCO[C@H](CN(C)C(=O)Nc2ccc(F)cc2)[C@@H](C)CN([C@@H](C)CO)C(=O)c2cc(NS(=O)(=O)c3ccc(Cl)cc3)ccc2O1,nt,nt,nt,nt,22[16.7 µM],nt,nt,nt
CNC[C@H]1Oc2ccc(N(C)C)cc2CC(=O)N([C@H](C)CO)C[C@@H]1C,0,nt,nt,nt,1[16.7 µM],nt,nt,nt
SMILES,FGF22 binding,NR2E3 ag-1,NR2E3 ag-2,Jurkat NFkB inh,miR122 inh,697 NFkB inh,NR2E3 ag confirm,PPARg-NCOR2 ctr
Cc1ccc(-c2cc(C(=O)NN3CCOCC3)c3cc(Br)ccc3n2)o1,0,-8,4,-2,-6,-7,nt,nt
O=C(O)CCc1ccc(-c2ccc(Br)cc2)o1,nt,-58,35*,0,2,1,36*,32*
C[C@H](CO)N1C[C@H](C)[C@@H](CN(C)C(=O)CC2CC2)Oc2ncc(C#CC3(O)CCCC3)cc2C1=O,0,nt,nt,nt,-5[16.7 µM],nt,nt,nt
COCC#Cc1cnc2c(c1)C(=O)N([C@H](C)CO)C[C@@H](C)[C@@H](CN(C)C(=O)C1CCOCC1)O2,0,nt,nt,nt,nt,nt,nt,nt
CCOC(=O)C1CCN(C(=O)c2cc3c(-c4ccc(OC)c(OC)c4)nn(C)c3s2)CC1,nt,-23,2,8,-10,16,nt,nt
N#CC1=C2SCN(Cc3ccccc3)CN2C(=O)CC1c1cccs1 (stereo not given),0,-47,22*,13,-1,21,0,-2
CCCN1[C@@H]2c3cccc(=O)n3C[C@@H]2[C@@H](CO)[C@@H]1C(=O)NC1Cc2ccccc2C1,0,nt,nt,nt,4[16.7 µM],nt,nt,nt
COC(=O)c1sc(NC(=S)NNC(=O)c2c(Br)c(C)nn2C)c(C(=O)OC)c1C,0,-2,62*,6,nt,18,9,5
COc1ccccc1NC(=O)N1CCC(NC(=O)C2CCCCC2)CC1,0,-8,32*,-6,4,3,-12,-4
O=C(NCCN1CCCCC1)[C@H]1N[C@H]2c3ccc(-c4ccc(F)cc4)c(=O)n3C[C@H]2[C@@H]1CO,0,nt,nt,nt,3[16.7 µM],nt,nt,nt
CC(=O)NC(CCS(C)(=O)=O)C(=O)Nc1ccc(Cl)c(Cl)c1 (stereo not given),0,-43,20*,7,nt,10,-5,-7
CN1[C@H](C(=O)NCc2ccncc2)[C@@H](CO)[C@@H]2Cn3c(ccc(-c4ccccc4F)c3=O)[C@@H]21,0,nt,nt,nt,-4[16.7 µM],nt,nt,nt
Cc1ccc2ncccc2c1N,0,-23,0,0,-4,9,nt,nt
CC(C)(C)NC(=O)CN(C(=O)CNS(=O)(=O)c1ccccc1)c1ccc2c(c1)OCCO2,nt,-19,-1,7,-13,-6,nt,nt
